Measured values reported in PMC8485830 (ChemistryOpen, 2021).

Tests used:
Assay in all cases: activity assay, unused NAD+ converted to a fluorescent compound
Format in all cases: biochemical
[1] = biological target: T1, PARP3 (Homo sapiens, UniProt Q9Y6F1)
T1 sequence (Q9Y6F1 1-533): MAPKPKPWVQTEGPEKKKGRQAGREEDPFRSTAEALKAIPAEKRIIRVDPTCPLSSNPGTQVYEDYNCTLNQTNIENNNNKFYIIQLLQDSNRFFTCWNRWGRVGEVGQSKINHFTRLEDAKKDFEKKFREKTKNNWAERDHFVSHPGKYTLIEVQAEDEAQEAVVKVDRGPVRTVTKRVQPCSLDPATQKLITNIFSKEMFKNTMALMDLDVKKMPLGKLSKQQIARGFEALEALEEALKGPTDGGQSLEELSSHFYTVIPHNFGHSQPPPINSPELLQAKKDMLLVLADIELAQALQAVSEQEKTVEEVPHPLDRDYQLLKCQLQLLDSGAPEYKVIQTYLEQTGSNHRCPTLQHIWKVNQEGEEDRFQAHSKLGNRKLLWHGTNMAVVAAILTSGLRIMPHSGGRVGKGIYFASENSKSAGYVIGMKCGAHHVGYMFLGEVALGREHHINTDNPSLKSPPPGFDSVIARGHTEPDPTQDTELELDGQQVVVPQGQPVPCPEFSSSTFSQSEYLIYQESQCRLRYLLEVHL
Outline: (§1)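 PARP3 or PARP4 was expressed as an N-terminal His-tag construct in E. coli Rosetta2 (DE3) in autoinduction TB medium, overnight at 18 °C. It was purified by Ni-affinity followed by size-exclusion chromatography. Activity was read by converting residual NAD+ to a fluorescent product. Inhibitor was tested as half-log dilutions, with reactions in quadruplicate. IC50 was fitted with a four-variable sigmoidal dose–response curve.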

[2] = biological target: T2, PARP4 (Homo sapiens, UniProt Q9UKK3)
T2 sequence (Q9UKK3 242-573 limits assumed): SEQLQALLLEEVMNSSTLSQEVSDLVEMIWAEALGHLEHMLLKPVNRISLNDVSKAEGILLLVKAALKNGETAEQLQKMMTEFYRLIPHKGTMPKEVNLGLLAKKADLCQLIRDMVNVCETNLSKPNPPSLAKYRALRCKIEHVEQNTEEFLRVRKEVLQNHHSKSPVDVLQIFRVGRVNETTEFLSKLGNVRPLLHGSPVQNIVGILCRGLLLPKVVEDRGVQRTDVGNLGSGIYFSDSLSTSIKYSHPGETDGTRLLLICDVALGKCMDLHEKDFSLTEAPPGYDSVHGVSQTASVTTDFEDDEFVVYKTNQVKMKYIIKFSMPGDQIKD
Outline: as §1

[3] = biological target: T3, PARP16 (Homo sapiens, UniProt Q8N5Y8)
T3 sequence (Q8N5Y8 5-279 limits assumed): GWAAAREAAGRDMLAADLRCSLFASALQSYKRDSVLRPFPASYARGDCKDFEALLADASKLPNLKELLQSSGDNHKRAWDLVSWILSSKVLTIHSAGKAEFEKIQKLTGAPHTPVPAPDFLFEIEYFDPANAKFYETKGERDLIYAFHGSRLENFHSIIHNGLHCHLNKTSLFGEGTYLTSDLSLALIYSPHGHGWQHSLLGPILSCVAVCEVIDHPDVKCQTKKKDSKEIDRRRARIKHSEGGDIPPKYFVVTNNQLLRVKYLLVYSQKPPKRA
Outline: (§2)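 Human PARP12 or PARP16 carrying an N-terminal His tag was expressed in E. coli Rosetta2 (DE3) in autoinduction TB medium, overnight at 18 °C. It was purified by Ni-affinity and size-exclusion chromatography, then the His tag was cleaved with TEV protease. Unused NAD+ was converted to a fluorescent compound. Test compound was given in half-log dilutions, in quadruplicate. IC50 came from a four-variable sigmoidal dose–response fit.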

[4] = biological target: T4, PARP12 (Homo sapiens, UniProt Q9H0J9)
T4 sequence (Q9H0J9 489-684 limits assumed): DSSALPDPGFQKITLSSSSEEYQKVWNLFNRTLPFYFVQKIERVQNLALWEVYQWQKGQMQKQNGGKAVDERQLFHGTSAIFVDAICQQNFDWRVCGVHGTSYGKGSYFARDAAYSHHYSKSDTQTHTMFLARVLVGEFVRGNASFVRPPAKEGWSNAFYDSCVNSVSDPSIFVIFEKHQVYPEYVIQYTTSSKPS
Outline: as §2

Structure (SMILES) | IC50 [1] [µM] | IC50 [2] [µM] | IC50 [3] [µM] | IC50 [4] [µM]
NC(=O)c1ccc(Oc2cccc(C(N)=O)c2)cc1 [compound 20, 3‐(4‐carbamoylphenoxy)benzamide] | > 100 | 7 | > 10 | > 10
N#Cc1ccc(Oc2ccc(C(N)=O)cc2)cc1 [compound 10, 4‐(4‐cyanophenoxy)benzamide] | > 100 | > 100 | > 10 | > 10
